Reference: ChEMBL document CHEMBL4373711, “Development of 3,5-Dinitrophenyl-Containing 1,2,4-Triazoles and Their Trifluoromethyl Analogues as Highly Efficient Antitubercular Agents Inhibiting Decaprenylphosphoryl-β-d-ribofuranose 2'-Oxidase” (J Med Chem, 2019)
Values after ≈ are worked out from the molar mass of the structure shown. Active and inactive are the calls of the source. The rule behind the calls is not given here.

Experiments:
Serratia marcescens = experiment: Antibacterial activity against Serratia marcescens at highest concentration measured after 24 to 48 hrs by alamar blue dye based broth microdilution assay; assay type: functional, organism-based
Escherichia coli = experiment: Antibacterial activity against Escherichia coli ATCC 25922 CCM 3954 at highest concentration measured after 24 to 48 hrs by alamar blue dye based broth microdilution assay; assay type: functional, organism-based
Klebsiella pneumoniae = experiment: Antibacterial activity against Klebsiella pneumoniae at highest concentration measured after 24 to 48 hrs by alamar blue dye based broth microdilution assay; assay type: functional, organism-based
Mycobacterium kansasii [1] = experiment: Antimycobacterial activity against Mycobacterium kansasii 6509/96 after 14 days; assay type: functional; details: 6509/96, 336 h
Method in brief: (§1)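 Microdilution in Šula's semisynthetic medium; compounds in DMSO at 32–0.03 µM. Inoculum from 1.0 McFarland suspension diluted 10-4. […] Isoniazid and rifampicin as reference drugs.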

Mycobacterium kansasii [2] = experiment: Antimycobacterial activity against Mycobacterium kansasii CNCTC My 235/80 after 21 days; assay type: functional; details: CNCTC My 235/80, 504 h; method in brief: as §1
Mycobacterium kansasii [3] = experiment: Antimycobacterial activity against Mycobacterium kansasii CNCTC My 235/80 after 14 days; assay type: functional; details: CNCTC My 235/80, 336 h; method in brief: as §1
[4] = test system: Mycobacterium tuberculosis; experiment: Antimycobacterial activity against Mycobacterium tuberculosis H37Rv CNCTC My 331/88 after 14 days; assay type: functional; details: H37Rv CNCTC My 331/88, 336 h
Method in brief: (§2)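 M. tuberculosis strains (H37Rv and clinical MDR/XDR isolates) tested by microdilution in Šula's semisynthetic medium. Compounds were dissolved in DMSO and tested at 32 to 0.03 µM in twofold steps. Inoculum was a 1.0 McFarland suspension diluted 10-3. Plates were incubated at 37 °C and read at 14 and 21 days.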

Aspergillus fumigatus = experiment: Antifungal activity against Aspergillus fumigatus ATCC 204305 at highest concentration measured after 24 to 48 hrs by alamar blue dye based broth microdilution assay; assay type: functional, organism-based
Mycobacterium kansasii [5] = experiment: Antimycobacterial activity against Mycobacterium kansasii 6509/96 after 7 days; assay type: functional; details: 6509/96, 168 h; method in brief: as §1
Candida parapsilosis = experiment: Antifungal activity against Candida parapsilosis ATCC 22019 CCM 8260 at highest concentration measured after 24 to 48 hrs by alamar blue dye based broth microdilution assay; assay type: functional, organism-based
Lichtheimia corymbifera = experiment: Antifungal activity against Lichtheimia corymbifera CCM 8077 at highest concentration measured after 24 to 48 hrs by alamar blue dye based broth microdilution assay; assay type: functional, organism-based
[6] = test system: Trichophyton interdigitale; experiment: Antifungal activity against Trichophyton interdigitale ATCC 9533 CCM 8377 at highest concentration measured after 72 to 120 hrs by alamar blue dye based broth microdilution assay; assay type: functional
Pichia kudriavzevii = experiment: Antifungal activity against Candida krusei ATCC 6258 CCM8271 at highest concentration measured after 24 to 48 hrs by alamar blue dye based broth microdilution assay; assay type: functional, organism-based
[7] = test system: Staphylococcus epidermidis; experiment: Antibacterial activity against Staphylococcus epidermidis at highest concentration measured after 24 to 48 hrs by alamar blue dye based broth microdilution assay; assay type: functional, organism-based
Mycobacterium kansasii [8] = experiment: Antimycobacterial activity against Mycobacterium kansasii 6509/96 after 21 days; assay type: functional; details: 6509/96, 504 h; method in brief: as §1
Pseudomonas aeruginosa = experiment: Antibacterial activity against Pseudomonas aeruginosa ATCC 27853 CCM 3955 at highest concentration measured after 24 to 48 hrs by alamar blue dye based broth microdilution assay; assay type: functional, organism-based
Mycobacterium avium [9] = experiment: Antimycobacterial activity against Mycobacterium avium CNCTC My 330/88 after 14 days; assay type: functional; details: CNCTC My 330/88, 336 h
Method in brief: (§3)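 M. avium was tested by microdilution in Šula's semisynthetic medium, with compounds dissolved in DMSO and serially diluted from 1000 down to 1. Inoculum was a 1.0 McFarland suspension diluted 10-5. Plates were incubated at 37 °C and read at 14 and 21 days. […] Isoniazid and rifampicin served as standards.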

Staphylococcus aureus [10] = experiment: Antibacterial activity against methicillin-resistant Staphylococcus aureus subsp. aureus ATCC 43300 CCM 4750 at highest concentration measured after 24 to 48 hrs by alamar blue dye based broth microdilution assay; assay type: functional, organism-based
[11] = test system: Mycobacterium tuberculosis; experiment: Antimycobacterial activity against Mycobacterium tuberculosis H37Rv CNCTC My 331/88 after 21 days; assay type: functional; details: H37Rv CNCTC My 331/88, 504 h; method in brief: as §2
Aspergillus flavus = experiment: Antifungal activity against Aspergillus flavus CCM 8363 at highest concentration measured after 24 to 48 hrs by alamar blue dye based broth microdilution assay; assay type: functional, organism-based
Candida tropicalis = experiment: Antifungal activity against Candida tropicalis ATCC 750 CCM 8264 at highest concentration measured after 24 to 48 hrs by alamar blue dye based broth microdilution assay; assay type: functional, organism-based
Staphylococcus aureus [12] = experiment: Antibacterial activity against Staphylococcus aureus subsp. aureus ATCC 29213 CCM 4223 at highest concentration measured after 24 to 48 hrs by alamar blue dye based broth microdilution assay; assay type: functional, organism-based
Enterococcus faecalis = experiment: Antibacterial activity against Enterococcus faecalis ATCC 29212 CCM 4224 at highest concentration measured after 24 to 48 hrs by alamar blue dye based broth microdilution assay; assay type: functional, organism-based
Mycobacterium avium [13] = experiment: Antimycobacterial activity against Mycobacterium avium CNCTC My 330/88 after 21 days; assay type: functional; details: CNCTC My 330/88, 504 h; method in brief: as §3
Candida albicans = experiment: Antifungal activity against Candida albicans ATCC 24433 CCM 8320 at highest concentration measured after 24 to 48 hrs by alamar blue dye based broth microdilution assay; assay type: functional, organism-based
Mycobacterium kansasii [14] = experiment: Antimycobacterial activity against Mycobacterium kansasii CNCTC My 235/80 after 7 days; assay type: functional; details: CNCTC My 235/80, 168 h; method in brief: as §1

Structure (SMILES)	Activity (Serratia marcescens)	Activity (Escherichia coli)	Activity (Klebsiella pneumoniae)	MIC99 (Mycobacterium kansasii [1])	MIC99 (Mycobacterium kansasii [2])	MIC99 (Mycobacterium kansasii [3])	MIC99 [4]	Activity (Aspergillus fumigatus)	MIC99 (Mycobacterium kansasii [5])	Activity (Candida parapsilosis)	Activity (Lichtheimia corymbifera)	Activity [6]	Activity (Pichia kudriavzevii)	Activity [7]	MIC99 (Mycobacterium kansasii [8])	Activity (Pseudomonas aeruginosa)	MIC99 (Mycobacterium avium [9])	Activity (Staphylococcus aureus [10])	MIC99 [11]	Activity (Aspergillus flavus)	further results
O=[N+]([O-])c1cc(CSc2nnc(-c3ccc(O)cc3)n2Cc2ccccc2)cc([N+](=O)[O-])c1	inactive	inactive	inactive	16 µM (≈ 7.42 µg/mL)	16 µM (≈ 7.42 µg/mL)	16 µM (≈ 7.42 µg/mL)	16 µM (≈ 7.42 µg/mL)	inactive	8 µM (≈ 3.71 µg/mL)	inactive	inactive	inactive	inactive	inactive	16 µM (≈ 7.42 µg/mL)	inactive	250 µM (≈ 116 µg/mL)	inactive	16 µM (≈ 7.42 µg/mL)	inactive	Activity (Candida tropicalis): inactive; Activity (Staphylococcus aureus [12]): inactive; Activity (Enterococcus faecalis): inactive; MIC99 (Mycobacterium avium [13]): 250 µM (≈ 116 µg/mL); Activity (Candida albicans): inactive; MIC99 (Mycobacterium kansasii [14]): 8 µM (≈ 3.71 µg/mL)
CCCCCCc1nnc(SCc2cc([N+](=O)[O-])cc([N+](=O)[O-])c2)n1Cc1ccccc1	inactive	inactive	inactive	4 µM (≈ 1.82 µg/mL)	2 µM (≈ 0.911 µg/mL)	2 µM (≈ 0.911 µg/mL)	2 µM (≈ 0.911 µg/mL)	inactive	2 µM (≈ 0.911 µg/mL)	inactive	inactive	inactive	inactive	inactive	4 µM (≈ 1.82 µg/mL)	inactive	250 µM (≈ 114 µg/mL)	inactive	2 µM (≈ 0.911 µg/mL)	inactive	Activity (Candida tropicalis): inactive; Activity (Staphylococcus aureus [12]): inactive; Activity (Enterococcus faecalis): inactive; MIC99 (Mycobacterium avium [13]): 250 µM (≈ 114 µg/mL); Activity (Candida albicans): inactive; MIC99 (Mycobacterium kansasii [14]): 1 µM (≈ 0.456 µg/mL)
O=[N+]([O-])c1cc(CSc2nnc(-c3ccccc3)n2Cc2ccccc2)cc(C(F)(F)F)c1	inactive	inactive	inactive	> 32 µM	> 32 µM	> 32 µM	16 µM (≈ 7.53 µg/mL)	inactive	> 32 µM	inactive	inactive	inactive	inactive	inactive	> 32 µM	inactive	250 µM (≈ 118 µg/mL)	inactive	32 µM (≈ 15.1 µg/mL)	inactive	Activity (Candida tropicalis): inactive; Activity (Staphylococcus aureus [12]): inactive; Activity (Enterococcus faecalis): inactive; MIC99 (Mycobacterium avium [13]): 250 µM (≈ 118 µg/mL); Activity (Candida albicans): inactive; MIC99 (Mycobacterium kansasii [14]): > 32 µM
O=[N+]([O-])c1cc(Cn2c(SCc3ccccc3)nnc2-c2ccccc2)cc([N+](=O)[O-])c1	inactive	inactive	inactive	16 µM (≈ 7.16 µg/mL)	16 µM (≈ 7.16 µg/mL)	8 µM (≈ 3.58 µg/mL)	8 µM (≈ 3.58 µg/mL)	inactive	8 µM (≈ 3.58 µg/mL)	inactive	inactive	inactive	inactive	inactive	16 µM (≈ 7.16 µg/mL)	inactive	> 1000 µM	inactive	16 µM (≈ 7.16 µg/mL)	inactive	Activity (Candida tropicalis): inactive; Activity (Staphylococcus aureus [12]): inactive; Activity (Enterococcus faecalis): inactive; MIC99 (Mycobacterium avium [13]): > 1000 µM; Activity (Candida albicans): inactive; MIC99 (Mycobacterium kansasii [14]): 4 µM (≈ 1.79 µg/mL)
CCCCCCCCCCCCn1c(SCc2ccccc2)nnc1-c1cc([N+](=O)[O-])cc([N+](=O)[O-])c1	inactive	inactive	inactive	4 µM (≈ 2.1 µg/mL)	4 µM (≈ 2.1 µg/mL)	4 µM (≈ 2.1 µg/mL)	2 µM (≈ 1.05 µg/mL)	inactive	2 µM (≈ 1.05 µg/mL)	inactive	inactive	inactive	inactive	inactive	4 µM (≈ 2.1 µg/mL)	inactive	250 µM (≈ 131 µg/mL)	inactive	4 µM (≈ 2.1 µg/mL)	inactive	Activity (Candida tropicalis): inactive; Activity (Staphylococcus aureus [12]): inactive; Activity (Enterococcus faecalis): inactive; MIC99 (Mycobacterium avium [13]): 250 µM (≈ 131 µg/mL); Activity (Candida albicans): inactive; MIC99 (Mycobacterium kansasii [14]): 2 µM (≈ 1.05 µg/mL)
